Here are results for two molecules from BindingDB's records for doi:10.1021/jm0309203 (University of Bath, 2003).

pKi: −log10 of the molar value.

One experiment deals with Mu-type opioid receptor (Homo sapiens, UniProt P35372). In words: Binding affinity against cloned human Opioid receptor mu 1 transfected into chinese hamster ovary cells using [3H]DAMGO as radioligand. Summed up: (§1)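 Competition binding in CHO cells transfected with cloned human opioid receptors, using [3H]DAMGO (μ), [3H]Cl-DPDPE (δ) and [3H]U69,593 (κ) as displaced radioligands. Hill slopes were examined. Data are averages of two experiments, each run in triplicate.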
Chain of Mu-type opioid receptor (P35372 whole entry): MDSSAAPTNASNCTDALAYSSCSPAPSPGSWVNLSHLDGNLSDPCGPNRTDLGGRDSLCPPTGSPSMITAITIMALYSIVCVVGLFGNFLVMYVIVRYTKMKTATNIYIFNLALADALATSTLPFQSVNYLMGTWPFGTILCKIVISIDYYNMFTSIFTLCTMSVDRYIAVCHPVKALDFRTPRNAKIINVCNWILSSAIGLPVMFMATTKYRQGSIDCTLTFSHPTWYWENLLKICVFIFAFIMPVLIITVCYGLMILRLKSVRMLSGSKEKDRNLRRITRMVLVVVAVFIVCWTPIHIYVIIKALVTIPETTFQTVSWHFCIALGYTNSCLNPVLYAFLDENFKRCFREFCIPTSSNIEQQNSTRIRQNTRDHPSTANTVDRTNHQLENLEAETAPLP

The target in experiment [1] is Delta-type opioid receptor (Homo sapiens, UniProt P41143). In words: Binding affinity against cloned human Opioid receptor delta 1 transfected into chinese hamster ovary cells using [3H]Cl-DPDPE as radioligand. Summed up:
as §1

Chain of Delta-type opioid receptor (P41143 whole entry): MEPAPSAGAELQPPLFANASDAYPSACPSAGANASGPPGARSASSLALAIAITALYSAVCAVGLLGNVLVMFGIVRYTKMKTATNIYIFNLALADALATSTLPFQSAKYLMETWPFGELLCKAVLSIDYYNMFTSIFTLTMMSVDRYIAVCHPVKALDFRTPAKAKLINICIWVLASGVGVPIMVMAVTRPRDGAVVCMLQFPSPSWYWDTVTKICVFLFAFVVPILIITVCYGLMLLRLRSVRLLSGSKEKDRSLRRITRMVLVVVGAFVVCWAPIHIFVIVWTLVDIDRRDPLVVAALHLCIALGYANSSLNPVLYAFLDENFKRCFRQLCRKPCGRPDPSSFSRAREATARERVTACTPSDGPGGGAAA

For the molecule `NC(=Nc1ccc2[nH]c3c(c2c1)C[C@@]1(O)C2Cc4ccc(O)c5c4[C@@]1(CCN2CC1CC1)[C@H]3O5)NCc1ccccc1` [7-benzylamino(imino)methylamino-22-cyclopropylmethyl-14-oxa-11,22-diazaheptacyclo[13.9.1.01,13.02,21.04,12.05,10.019,25]pentacosa-4(12),5(10),6,8,15,17,19(25)-heptaene-2,16-diol], the pKi on Mu-type opioid receptor is 8.00.
`CCCNC(=Nc1ccc2[nH]c3c(c2c1)C[C@@]1(O)C2Cc4ccc(O)c5c4[C@@]1(CCN2CC1CC1)[C@H]3O5)NCC1CC1` [22-cyclopropylmethyl-7-cyclopropylmethylamino(propylimino)methylamino-14-oxa-11,22-diazaheptacyclo[13.9.1.01,13.02,21.04,12.05,10.019,25]pentacosa-4(12),5(10),6,8,15,17,19(25)-heptaene-2,16-diol]: in experiment [1], the pKi was 7.82.

A word on the pKi: it is the Ki on a negative log10 scale, so that one unit is a factor of ten. A higher pKi goes with a small Ki.
